Experiment [1] has as its target T1, Protein-glutamine gamma-glutamyltransferase (Homo sapiens) (UniProt P21980).
T1 sequence (whole entry): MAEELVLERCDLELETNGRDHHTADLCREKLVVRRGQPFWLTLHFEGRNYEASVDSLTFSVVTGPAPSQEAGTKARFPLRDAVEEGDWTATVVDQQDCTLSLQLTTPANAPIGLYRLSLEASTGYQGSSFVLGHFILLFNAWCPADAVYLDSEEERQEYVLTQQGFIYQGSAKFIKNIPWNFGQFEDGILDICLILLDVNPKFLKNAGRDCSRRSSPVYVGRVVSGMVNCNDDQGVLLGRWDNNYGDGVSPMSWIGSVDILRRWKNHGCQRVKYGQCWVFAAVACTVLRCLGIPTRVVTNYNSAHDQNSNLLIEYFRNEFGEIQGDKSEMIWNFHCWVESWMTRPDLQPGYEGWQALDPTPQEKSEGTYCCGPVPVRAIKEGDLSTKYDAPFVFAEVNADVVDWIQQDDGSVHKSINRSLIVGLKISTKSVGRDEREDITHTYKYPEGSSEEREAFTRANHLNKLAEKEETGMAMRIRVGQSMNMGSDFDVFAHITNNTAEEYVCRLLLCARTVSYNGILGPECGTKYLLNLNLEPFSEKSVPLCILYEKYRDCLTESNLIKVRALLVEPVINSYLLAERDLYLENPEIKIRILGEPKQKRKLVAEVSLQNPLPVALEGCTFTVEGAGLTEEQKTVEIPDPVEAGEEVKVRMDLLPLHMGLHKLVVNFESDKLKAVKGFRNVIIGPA
As to the kind of experiment: Inhibition of recombinant human TG2 expressed in Escherichia coli assessed as Kinact using Cbz-Glu(gamma-p-nitrophenyl ester)Gly (AL5) as substrate by colorimetric assay. An outline of the steps:
(§1)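 Kitz–Wilson conditions, triplicate, 25 °C: 50 mM MOPS pH 6.9, 7.5 mM CaCl2, 100 μM AL5, inhibitor 0.5–900 μM (varies by inhibitor), DMSO ≤5% v/v final; started with 5 mU/mL TG2; p-nitrophenolate read at 405 nm for 20 min. Mono-exponential fits give kobs; kobs vs [I] fitted to saturation model with α = 1+[S]/KM (KM 10 μM), giving kinact and KI; double reciprocal if unsaturated.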

Experiment [2] addresses T2, Protein-glutamine gamma-glutamyltransferase (Homo sapiens, UniProt P21980).
T2 sequence (P21980 whole entry): T1 sequence (whole entry)
The experiment is described as follows: Inhibition of recombinant human TG2 expressed in Escherichia coli assessed as inhibition constant using Cbz-Glu(gamma-p-nitrophenyl ester)Gly (AL5) as substrate by colorimetric assay. An outline of the steps: as §1

Experiment [3] concerns the target T1, Protein-glutamine gamma-glutamyltransferase (Homo sapiens). The experiment is described as follows: Inhibition of recombinant human TG2 expressed in Escherichia coli assessed as Kinact/Ki ratio using Cbz-Glu(gamma-p-nitrophenyl ester)Gly (AL5) as substrate by colorimetric assay. Summed up: as §1
Experiment [4] shares this target. The experiment is described as follows: Inhibition of GTP binding to recombinant human TG2 expressed in Escherichia coli incubated for 30 mins by GTP-gamma-S BODIPY assay.

The source made the active and inactive calls. No cut-off for these calls is given here.

For orientation: Ki means a measure of affinity in units of concentration, obtained from inhibition or displacement. Consider `C=CC(=O)NCCCCC(=O)N1CCN(C(=O)C23CC4CC(CC(C4)C2)C3)CC1`, for which, in experiment [1], the Kinact stood at 0.19 min⁻¹. Moreover, the Ki in experiment [2] turned out to be 4.5 µM. In addition, the Ratio in experiment [3] is 41.9 10^3/M/min.

`C=CC(=O)NCCC(=O)N1CCN(C(=O)c2cccc3ccccc23)CC1`: the Kinact in experiment [1] amounted to 0.13 min⁻¹. The Ki in experiment [2] was determined as 51.6 µM. In experiment [3], the Ratio was 2.4 10^3/M/min.

On to `C=CC(=O)NCC(=O)N1CCN(S(=O)(=O)c2cccc3ccccc23)CC1`, for which the Kinact in experiment [1] was 0.7 min⁻¹. Moreover, the Ki in experiment [2] is 6.51 µM. For the same compound, the Ratio in experiment [3] is 108 10^3/M/min. The inhibition result in experiment [4] is “Active”.

On to `C=CC(=O)NCCC(=O)N1CCN(S(=O)(=O)c2cccc3c(N(C)C)cccc23)CC1`, for which, in experiment [1], the Kinact came to 0.25 min⁻¹. The Ki in experiment [2] stood at 64.5 µM. Moreover, the Ratio in experiment [3] is 3.9 10^3/M/min.

On to `C=CC(=O)NCCCCC(=O)N1CCN(C(=O)c2cccc3ccccc23)CC1`, for which, in experiment [1], the Kinact was 0.44 min⁻¹. The Ki in experiment [2] amounted to 142 µM. Also, the Ratio in experiment [3] is 3.1 10^3/M/min.

Turning to `C=CC(=O)NCCCCCC(=O)N1CCN(C(=O)c2cccc3ccccc23)CC1`, the Kinact in experiment [1] is 0.46 min⁻¹. In addition, the Ki in experiment [2] stood at 109 µM. The Ratio in experiment [3] was 4.2 10^3/M/min.

As for `C=CC(=O)NCC(=O)N1CCN(C(=O)c2cccc3ccccc23)CC1`, the Kinact in experiment [1] was determined as 0.69 min⁻¹. Moreover, the Ki in experiment [2] amounted to 25 µM. Also, the Ratio in experiment [3] is 27.5 10^3/M/min. Moreover, the inhibition result in experiment [4] was “Active”.

As to `C=CC(=O)NCC(=O)N1CCN(C(=O)C23CC4CC(CC(C4)C2)C3)CC1`, the Kinact in experiment [1] was determined as 1.34 min⁻¹. In addition, the Ki in experiment [2] was determined as 3.2 µM. For the same compound, the Ratio in experiment [3] is 412 10^3/M/min. Also, the inhibition entry in experiment [4] is “Active”.

Turning to `C=CC(=O)NCCCC(=O)N1CCN(S(=O)(=O)c2cccc3c(N(C)C)cccc23)CC1`, the Kinact in experiment [1] is 0.54 min⁻¹. Besides, the Ki in experiment [2] is 74.2 µM. In experiment [3], the Ratio is 7.3 10^3/M/min.

`C=CC(=O)NCCCCCC(=O)N1CCN(S(=O)(=O)c2cccc3c(N(C)C)cccc23)CC1`: the Kinact in experiment [1] turned out to be 0.23 min⁻¹. Also, the Ki in experiment [2] stood at 27.4 µM. The Ratio in experiment [3] was 8.6 10^3/M/min.

Regarding `C=CC(=O)NCCCCCC(=O)N1CCN(C(=O)C23CC4CC(CC(C4)C2)C3)CC1`, in experiment [1], the Kinact was determined as 0.36 min⁻¹. Besides, the Ki in experiment [2] was 38 µM. Besides, the Ratio in experiment [3] is 9.5 10^3/M/min.

Consider `C=CC(=O)NCC(=O)N1CCN(S(=O)(=O)c2cccc3c(N(C)C)cccc23)CC1`, for which, in experiment [1], the Kinact is 2.25 min⁻¹. For the same compound, in experiment [2], the Ki was 1.49 µM. Besides, in experiment [3], the Ratio was 1510 10^3/M/min. Moreover, in experiment [4], the inhibition result was “Active”.

Take `C=CC(=O)NCCCCC(=O)N1CCN(S(=O)(=O)c2cccc3c(N(C)C)cccc23)CC1`: the Kinact in experiment [1] came out at 0.55 min⁻¹. In experiment [2], the Ki is 42 µM. Also, the Ratio in experiment [3] is 13.1 10^3/M/min.

For `C=CC(=O)NCCCC(=O)N1CCN(C(=O)c2cccc3ccccc23)CC1`, the Kinact in experiment [1] came out at 0.45 min⁻¹. Also, the Ki in experiment [2] was found to be 134 µM. For the same compound, the Ratio in experiment [3] was 3.3 10^3/M/min.
